This is an account of results in ChEMBL document CHEMBL1126286, “Oral hypoglycemic agents. Pyrimido[1,2-a]indoles and related compounds” (1992).

Type in all cases: functional
In test [1] the test system is Rattus norvegicus. Kind of test: Hypoglycemic activity was tested in rats at a standard dose of 100 mg/kg and calculated as percent of vehicle control after 2 hours (six rats per group). Put shortly:
(§1)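 Fed male Sprague-Dawley CD rats (280-320 g), six per group, 100 mg/kg po as solution in water or suspension in 0.5% carboxymethylcellulose (1 mL/kg); parallel vehicle controls. Tail-vein blood (0.3 mL) taken 2 and 4 h post-dose into EDTA and Trasylol; plasma glucose by glucose oxidase-peroxidase, expressed as percent of vehicle control; Student-Newman-Keuls test for significance.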

For test [2], the species on record is Rattus norvegicus. Briefly: Potency to dissociate hypoglycemic activity relative to compound 38. The procedure, abridged: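 Three-point oral dose-response in fed male Sprague-Dawley CD rats, eight per group, with the reference standard run alongside; 10, 30 and 100 mg/kg po (some studies 10, 20, 50 mg/kg). Rats exsanguinated by decapitation at 4 h; blood into EDTA and Trasylol, plasma glucose by glucose oxidase-peroxidase; potency relative to standard.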

Test [3] relates to Rattus norvegicus. Briefly: Hypoglycemic activity was tested in rats at a standard dose of 100 mg/kg and calculated as percent of vehicle control after 4 hours (six rats per group). Put shortly: as §1

Turning to `CC1(C)CN=C2N(C1)c1ccccc1C2(N)c1ccccc1.Cl.Cl` (stereo unspecified), the Blood glucose is recorded as 78% in the test on Rattus norvegicus [1] and 68% with Rattus norvegicus [3]. In the test listed under Rattus norvegicus [2], the Relative potency is recorded as 0.9.

As to `Cl.Cl.NC1(c2ccccc2)C2=NCCCN2c2ccccc21` (stereo unspecified), the Blood glucose is 84% in the test on Rattus norvegicus [1] and 93% in the test on Rattus norvegicus [3]. In addition, the Relative potency in the test listed under Rattus norvegicus [2] was 0.47.

Consider `Cl.Cl.OC1(c2ccccc2)C2=NCC3(CCNCC3)CN2c2ccccc21` (stereo unspecified), for which the Blood glucose with Rattus norvegicus [1] is recorded as 102%; with Rattus norvegicus [3], 92%.

On to `CC1(C)CN=C2N(C1)c1ccccc1C2(NC(=O)c1ccccc1)c1ccccc1.Cl` (stereo unspecified), for which the Blood glucose is listed as 104% in the test on Rattus norvegicus [1] and 116% with Rattus norvegicus [3].

As to `CCCCC1(O)C2=NCC3(CCCCC3)CN2c2ccccc21.Cl` (stereo unspecified), the Blood glucose with Rattus norvegicus [1] was 60%; in the test with Rattus norvegicus [3] it was 68%. The Relative potency in the test filed under Rattus norvegicus [2] is 3.69.

With `C=CCC1(O)C2=NCC(C)(C)CN2c2ccccc21.Cl` (stereo unspecified), the Blood glucose is reported as 86% in the test on Rattus norvegicus [1] and 74% with Rattus norvegicus [3].

`CC1(C)CN=C2N(C1)c1ccccc1C2(O)C1CC1.Cl` (stereo unspecified): the Blood glucose in the test on Rattus norvegicus [1] was 83%; with Rattus norvegicus [3], 81%. The compound further had a Relative potency in the test filed under Rattus norvegicus [2] of 0.11.

For the compound `CCC1(O)C2=NCC(C)(C)CN2c2ccccc21.Cl` (stereo unspecified), the results for the Blood glucose with Rattus norvegicus [1] and in the test with Rattus norvegicus [3] were 89% and 93%, respectively.

Regarding `CC(C)(C)CC1(O)C2=NCC(C)(C)CN2c2ccccc21.Cl` (stereo unspecified), the figures for the Blood glucose in the test on Rattus norvegicus [1] and in the test with Rattus norvegicus [3] were 68% and 81%, respectively. Also, the Relative potency in the test listed under Rattus norvegicus [2] was found to be 0.65.

As for `CC1(C)CN=C2N(C1)c1ccccc1C2(NS(C)(=O)=O)c1ccccc1.Cl` (stereo unspecified), the Blood glucose with Rattus norvegicus [1] is reported as 76%; in the test on Rattus norvegicus [3], 67%. Moreover, the Relative potency in the test listed under Rattus norvegicus [2] was 0.04.

With `CCCC(=O)NC1(c2ccccc2)C2=NCC(C)(C)CN2c2ccccc21.Cl` (stereo unspecified), the Blood glucose is recorded as 101% in the test with Rattus norvegicus [1] and 77% in the test with Rattus norvegicus [3].

Take `CCCCC1(O)C2=NCC(C)(C)CN2c2ccccc21.Cl` (stereo unspecified): the Blood glucose is 58% with Rattus norvegicus [1] and 67% with Rattus norvegicus [3].

`Cl.OC1(c2ccc3ccccc3c2)C2=NCCCN2c2ccccc21` (stereo unspecified): the results for the Blood glucose in the test on Rattus norvegicus [1] and in the test on Rattus norvegicus [3] were 88% and 64%, respectively. In addition, the Relative potency in the test filed under Rattus norvegicus [2] came out at 0.01.

On to `Cl.OC1(c2ccccc2)C2=NCCCN2c2ccccc21` (stereo unspecified), for which the Blood glucose with Rattus norvegicus [1] is 86%; in the test with Rattus norvegicus [3], 82%. The compound also yielded a Relative potency in the test listed under Rattus norvegicus [2] of 0.52.

`Cl.OC1(CC2CCCCC2)C2=NCCCN2c2ccccc21` (stereo unspecified): the Blood glucose in the test on Rattus norvegicus [1] was 77%; in the test with Rattus norvegicus [3] it was 81%. In the test filed under Rattus norvegicus [2], this compound showed a Relative potency of 0.12.

Turning to `CC(C)CC1(O)C2=NCCCN2c2ccccc21.Cl` (stereo unspecified), the figures for the Blood glucose in the test with Rattus norvegicus [1] and with Rattus norvegicus [3] were 79% and 86%, respectively.

Consider `CCOCCCCC1(O)C2=NCCCN2c2ccccc21.Cl` (stereo unspecified), for which the Blood glucose in the test with Rattus norvegicus [1] is given as 100%; with Rattus norvegicus [3], 96%.

`COCC(C)CC1(O)C2=NCCCN2c2ccccc21.Cl` (stereo unspecified): the results for the Blood glucose in the test with Rattus norvegicus [1] and in the test on Rattus norvegicus [3] were 94% and 98%, respectively.

For the compound `CC1(C)CN=C2N(C1)c1ccccc1C2(O)c1ccccc1.Cl` (stereo unspecified), the Blood glucose with Rattus norvegicus [1] was 90%; in the test on Rattus norvegicus [3], 75%. For the same compound, in the test filed under Rattus norvegicus [2], the Relative potency is listed as 1.

`COCC(C)CC1(O)C2=NCC(C)(C)CN2c2ccccc21.Cl` (stereo unspecified): the Blood glucose with Rattus norvegicus [1] is 73%; in the test with Rattus norvegicus [3], 72%. The compound further displayed a Relative potency in the test filed under Rattus norvegicus [2] of 0.47.

For `CC(=O)NC1(c2ccccc2)C2=NCC3(CCCC3)CN2c2ccccc21.Cl` (stereo unspecified), the Blood glucose with Rattus norvegicus [1] is reported as 99%; with Rattus norvegicus [3] it was 90%.

As to `CC(C)CC1(O)C2=NCC(C)(C)CN2c2ccccc21.Cl` (stereo unspecified), the Blood glucose in the test on Rattus norvegicus [1] is given as 88%; in the test with Rattus norvegicus [3], 77%. The same compound displayed a Relative potency in the test listed under Rattus norvegicus [2] of 0.69.

With `Cl.OCC#CC1(O)C2=NCCCN2c2ccccc21` (stereo unspecified), the Blood glucose in the test on Rattus norvegicus [1] and with Rattus norvegicus [3] was 94% in each case.

On to `CC(=O)NC1(c2cccc(Cl)c2)C2=NCCCN2c2ccccc21.Cl` (stereo unspecified), for which the Blood glucose in the test on Rattus norvegicus [1] was 89%; in the test with Rattus norvegicus [3] it was 85%. This compound returned a Relative potency in the test filed under Rattus norvegicus [2] of 0.5.

As for `Cl.NC1(c2cccc(Cl)c2)C2=NCCCN2c2ccccc21` (stereo unspecified), the values for the Blood glucose with Rattus norvegicus [1] and with Rattus norvegicus [3] were 95% and 84%, respectively.

For `COCCCCC1(O)C2=NCC(C)(C)CN2c2ccccc21.Cl` (stereo unspecified), the Blood glucose in the test with Rattus norvegicus [1] is reported as 79%; in the test on Rattus norvegicus [3], 87%. This compound displayed a Relative potency in the test filed under Rattus norvegicus [2] of 0.05.

Take `CCC(CC)CC1(O)C2=NCCCN2c2ccccc21.Cl` (stereo unspecified): the Blood glucose with Rattus norvegicus [1] is on record as 82%; in the test with Rattus norvegicus [3] it was 68%. In addition, the Relative potency in the test listed under Rattus norvegicus [2] is reported as 0.86.

`Cl.OC1(c2cccc(Cl)c2)C2=NCCCN2c2ccccc21` (stereo unspecified): the figures for the Blood glucose in the test with Rattus norvegicus [1] and in the test with Rattus norvegicus [3] were 99% and 84%, respectively.

In the case of `CC(=O)NC1(c2ccccc2)C2=NCCCN2c2ccccc21.Cl` (stereo unspecified), the Blood glucose is given as 76% with Rattus norvegicus [1] and 75% with Rattus norvegicus [3]. For the same compound, the Relative potency in the test listed under Rattus norvegicus [2] was 0.03.

Turning to `CCCCCCC1(O)C2=NCC(C)(C)CN2c2ccccc21.Cl` (stereo unspecified), the Blood glucose with Rattus norvegicus [1] is on record as 103%; in the test on Rattus norvegicus [3], 107%.

As to `CC(C)CCC1(O)C2=NCC(C)(C)CN2c2ccccc21.Cl` (stereo unspecified), the Blood glucose was 65% in the test with Rattus norvegicus [1] and 78% in the test with Rattus norvegicus [3].

Take `COCCCCC1(O)C2=NCCCN2c2ccccc21.Cl` (stereo unspecified): the Blood glucose was 86% in the test on Rattus norvegicus [1] and 87% in the test on Rattus norvegicus [3].

In the case of `CCOCCCCC1(O)C2=NCC(C)(C)CN2c2ccccc21.Cl` (stereo unspecified), the Blood glucose with Rattus norvegicus [1] is listed as 88%; in the test on Rattus norvegicus [3] it was 86%.

`Cl.OC1(c2ccccc2)C2=NCC3(CCCCCC3)CN2c2ccccc21` (stereo unspecified): the Blood glucose in the test on Rattus norvegicus [1] is on record as 87%; in the test with Rattus norvegicus [3], 76%. In the test listed under Rattus norvegicus [2], this compound yielded a Relative potency of 0.3.

Consider `Cl.OC1(c2ccccc2)C2=NCC3(CCCC3)CN2c2ccccc21` (stereo unspecified), for which the results for the Blood glucose in the test with Rattus norvegicus [1] and with Rattus norvegicus [3] were 75% and 71%, respectively. Moreover, in the test listed under Rattus norvegicus [2], the Relative potency came out at 0.1.

As for `CC(CCC1(O)C2=NCCCN2c2ccccc21)c1ccccc1.Cl` (stereo unspecified), the Blood glucose with Rattus norvegicus [1] is given as 99%; in the test with Rattus norvegicus [3], 88%.

For `COC(C)CCC1(O)C2=NCCCN2c2ccccc21.Cl` (stereo unspecified), the values for the Blood glucose in the test with Rattus norvegicus [1] and in the test on Rattus norvegicus [3] were 88% and 95%, respectively.

As to `Cc1ccc(S(=O)(=O)NC(=O)NC2(c3ccccc3)C3=NCC(C)(C)CN3c3ccccc32)cc1.Cl` (stereo unspecified), the values for the Blood glucose in the test with Rattus norvegicus [1] and in the test with Rattus norvegicus [3] were 101% and 90%, respectively.

In the case of `CC(=O)NC1(c2ccccc2)C2=NCC(C)(C)CN2c2ccccc21.Cl` (stereo unspecified), the Blood glucose is given as 85% in the test on Rattus norvegicus [1] and 77% in the test on Rattus norvegicus [3]. Also, the Relative potency in the test listed under Rattus norvegicus [2] came to 0.03.

Consider `COC(C)CCC1(O)C2=NCC(C)(C)CN2c2ccccc21.Cl` (stereo unspecified), for which the figures for the Blood glucose in the test on Rattus norvegicus [1] and in the test on Rattus norvegicus [3] were 69% and 73%, respectively. This compound yielded a Relative potency in the test filed under Rattus norvegicus [2] of 1.1.

On to `CC1(C)CN=C2N(C1)c1ccccc1C2(O)CCCCOCc1ccccc1.Cl` (stereo unspecified), for which the Blood glucose is 76% with Rattus norvegicus [1] and 91% in the test on Rattus norvegicus [3].

On to `CC(=O)NC1(c2ccc3ccccc3c2)C2=NCCCN2c2ccccc21.Cl` (stereo unspecified), for which the figures for the Blood glucose in the test on Rattus norvegicus [1] and in the test with Rattus norvegicus [3] were 104% and 100%, respectively.

In the case of `CC(=O)NC1(c2ccccc2)C2=NCCCCN2c2ccccc21.Cl` (stereo unspecified), the Blood glucose in the test on Rattus norvegicus [1] is reported as 86%; in the test with Rattus norvegicus [3] it was 73%. In the test listed under Rattus norvegicus [2], this compound showed a Relative potency of 0.13.

With `CC1(C)CN=C2N(C1)c1ccccc1C2(O)CC1CCCCC1.Cl` (stereo unspecified), the Blood glucose with Rattus norvegicus [1] is on record as 79%; with Rattus norvegicus [3] it was 84%.

On to `Cl.OC1(c2ccccc2)C2=NCC3(CCCCC3)CN2c2ccccc21` (stereo unspecified), for which the results for the Blood glucose in the test on Rattus norvegicus [1] (100 mg/kg) and in the test on Rattus norvegicus [3] (100 mg/kg) were 78% and 60%, respectively. The Relative potency in the test listed under Rattus norvegicus [2] stood at 1.33.

`Cl.OC1(c2ccccc2)C2=NCC3(CCCCC3)CN2c2ccccc21` (single isomer, unassigned; (+)): the figures for the Blood glucose in the test with Rattus norvegicus [1] (100 mg/kg) and in the test on Rattus norvegicus [3] (100 mg/kg) were 82% and 69%, respectively.

`Cl.OC1(c2ccccc2)C2=NCC3(CCCCC3)CN2c2ccccc21` (single isomer, unassigned; (-)): the Blood glucose is recorded as 81% in the test with Rattus norvegicus [1] (100 mg/kg) and 71% with Rattus norvegicus [3] (100 mg/kg).
